pKi: −log10 of the molar value. Calls of active or inactive are those of the source. The calls are words filed in the database; no cut-off is given here.

Assay [1] in a line: Displacement of [3H]-(+)-MK801 from NMDA receptor PCP binding site in pig cortex membrane after 90 mins by liquid scintillation counting. Type of assay: cell membranes, Sus scrofa. An outline of the steps:
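Pig brain cortex membranes (about 100 µg protein) incubated with 2 nM [3H]-(+)-MK-801 and at least 6 test concentrations in 5 mM Tris–acetate, 1 mM EDTA, pH 7.5, 90 min at 25 °C. Filtered on PEI-soaked GF/C filters. Non-specific binding with 10 µM (+)-MK-801. IC50 by nonlinear regression, triplicates; Ki mean ± SEM of three experiments.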

Assay [2] can be described thus: Displacement of [3H]-ditolylguanidine from sigma 2 receptor PCP binding site in rat liver membrane. Type of assay: cell membranes. In short, it runs like this: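 Non-specific binding with 10 µM unlabelled ditolylguanidine. Triplicates; IC50 from at least 6 concentrations by nonlinear regression; Ki mean ± SEM of three experiments.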
Assay [3] has as its target Sigma non-opioid intracellular receptor 1 (Cavia porcellus, UniProt Q60492). Briefly: Displacement of [3H]-(+)-pentazocine from sigma 1 receptor PCP binding site in guinea pig brain by liquid scintillation counting.
The nature of assay [4]: Displacement of [3H]-(+)-MK801 from NMDA receptor PCP binding site. An outline of the steps: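 Pig brain cortex membranes (about 100 µg protein) incubated with test compound (at least 6 concentrations), 2 nM [3H]-(+)-MK-801 in 5 mM Tris–acetate, 1 mM EDTA, pH 7.5, 90 min at 25 °C. Filtered through polyethylenimine-soaked GF/C filters, counted by scintillation. Nonspecific binding with 10 µM (+)-MK-801. IC50 from nonlinear regression, converted to Ki. Triplicates, three independent experiments.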

Assay [5] in a line: Selectivity ratio of Ki for rat sigma 2 receptor to Ki for guinea pig sigma 1 receptor.
The subject of assay [6] is Mus musculus. Briefly: Analgesic activity against capsaicin-induced nocifensive behavior in mouse assessed as paw withdrawal latency to von Frey filament-induced pain at 32 mg/kg administered 30 mins before and measured 15 mins after capsaicin challenge. Type of assay: functional, organism-based. Set-up: dose 32 mg/kg. In short, it runs like this:
(§1)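 Capsaicin injected into mid-plantar surface of right hind paw of mice; test ligand given 30 min before capsaicin. Mechanical withdrawal latency to a 1 g von Frey filament read 15 min after capsaicin; effect expressed as % analgesia.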

Assay [7] relates to Mus musculus. Briefly: Analgesic activity against capsaicin-induced nocifensive behavior in mouse assessed as paw withdrawal latency to von Frey filament-induced pain at 1 mg/kg administered 30 mins before and measured 15 mins after capsaicin challenge. Type of assay: functional. An outline of the steps:
as §1

The test system of assay [8] is Mus musculus. Briefly: Analgesic activity against capsaicin-induced nocifensive behavior in mouse assessed as paw withdrawal latency to von Frey filament-induced pain at 0.5 mg/kg administered 30 mins before and measured 15 mins after capsaicin challenge. Type of assay: functional. An outline of the steps:
as §1

Assay [9] relates to Mus musculus. The experiment in a line: Analgesic activity against capsaicin-induced nocifensive behavior in mouse assessed as paw withdrawal latency to von Frey filament-induced pain at 0.25 mg/kg administered 30 mins before and measured 15 mins after capsaicin challenge. Type of assay: functional. In short, it runs like this: as §1
For assay [10], the system named is Mus musculus. Briefly: Analgesic activity against capsaicin-induced nocifensive behavior in mouse assessed as paw withdrawal latency to von Frey filament-induced pain at 0.125 mg/kg administered 30 mins before and measured 15 mins after capsaicin challenge. Type of assay: functional. An outline of the steps: as §1

Sequence of Sigma non-opioid intracellular receptor 1 (Q60492 whole entry): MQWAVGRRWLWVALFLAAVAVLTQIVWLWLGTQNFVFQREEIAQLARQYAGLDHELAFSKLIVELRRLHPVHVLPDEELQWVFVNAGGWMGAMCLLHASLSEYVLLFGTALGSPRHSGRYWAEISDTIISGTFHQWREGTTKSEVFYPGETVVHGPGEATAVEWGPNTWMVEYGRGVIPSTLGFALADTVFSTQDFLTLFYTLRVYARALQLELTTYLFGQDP

Consider `CC[C@]1(c2ccccc2)OCC[C@@H](CN)O1`, for which, in assay [1], the pKi is 6.59.

Take `CC[C@@]1(c2ccccc2)OCC[C@@H](CCCN)O1` (relative stereo): the pKi in [2] is 6.27; in assay [3], 5.19; in assay [1], 5.12.

For the molecule `CN(C)CC[C@@H]1CCOC(c2ccccc2)(c2ccccc2)O1`, the figures for the pKi in assay [2], in [3] and in [1] were less than 5.00, 6.18 and less than 5.00, respectively.

Turning to `CNCC[C@@H]1CCO[C@H](c2ccccc2)O1` (racemic), the pKi in [2] was less than 5.00; in assay [3] it was 6.35; in [1], less than 5.00.

Take `CC[C@]1(c2ccccc2)OC[C@H](CCN)O1`: in assay [1], the pKi is 7.16.

For `c1ccc(C2(N3CCCCC3)CCCCC2)cc1` [PHENCYCLIDINE], the negative logarithm of the Ki (pKi) in [1] is 7.55.

Consider `NCCC[C@@H]1CCOC(c2ccccc2)(c2ccccc2)O1`, for which the results for the negative-log Ki (pKi) in assay [2], in assay [3] and in assay [1] were less than 5.00, 6.76 and less than 5.00, respectively.

Consider `c1ccc(C2(c3ccccc3)OC[C@H]([C@@H]3CCCCN3)O2)cc1` [DEXOXADROL], for which, in [4], the negative-log Ki (pKi) is 7.64.

In [2], `Cc1ccccc1NC(=N)Nc1ccccc1C` [DITOLYLGUANIDINE] had a pKi of 7.19.

Regarding `NCCC[C@@H]1CCO[C@H](c2ccccc2)O1` (relative stereo), the figures for the negative logarithm of the Ki (pKi) in assay [2], in [3] and in assay [1] were 6.24, 6.78 and less than 5.00, respectively.

`CC[C@@]1(c2ccccc2)OCC[C@@H](CCN(C)C)O1` (relative stereo): the negative-log Ki (pKi) is less than 5.00 in [2], 6.29 in assay [3] and 6.15 in assay [1].

With `CNCC[C@@H]1CCOC(c2ccccc2)(c2ccccc2)O1`, the pKi in assay [2] is less than 5.00; in assay [3], less than 5.00; in [1], 5.16.

Take `CC[C@]1(c2ccccc2)OC[C@H]([C@@H]2CCCCN2)O1` [ETOXADROL]: the negative logarithm of the Ki (pKi) in assay [1] was 7.66; in assay [4], 7.70.

On to `CC[C@@]1(c2ccccc2)OCC[C@@H](CCNCc2ccccc2)O1` (relative stereo), for which the pKi in assay [2] is 6.04; in assay [3] it was 7.57; in assay [1], less than 5.00. Moreover, the Ratio Ki in [5] was determined as 33. Besides, in the assay with Mus musculus [6], the result was inactive.

As for `CNCCC[C@@H]1CCO[C@H](c2ccccc2)O1` (relative stereo), the pKi in assay [2] is 5.20; in assay [3], 6.49; in assay [1], less than 5.00.

As to `c1ccc(CNCCC[C@@H]2CCO[C@H](c3ccccc3)O2)cc1` (relative stereo), the pKi in assay [2] is 5.41; in [3], 6.79; in [1], less than 5.00.

For the molecule `CC[C@@]1(c2ccccc2)OCC[C@@H](CCNC)O1` (relative stereo), the negative-log Ki (pKi) is less than 5.00 in assay [2], 6.07 in [3] and 6.81 in assay [1].

With `CC[C@@]1(c2ccccc2)OCC[C@@H](CCN)O1` (relative stereo), the pKi in assay [2] was less than 5.00; in [3] it was 6.02; in [1], 7.62.

With `NCC[C@@H]1CCO[C@H](c2ccccc2)O1` (racemic), the pKi in assay [2] is less than 5.00; in assay [3] it was 6.78; in assay [1], less than 5.00.

Consider `NC[C@@H]1CCOC(c2ccccc2)(c2ccccc2)O1`, for which the pKi in assay [1] was 6.14.

Regarding `NCC[C@H]1COC(c2ccccc2)(c2ccccc2)O1`, in [1], the negative logarithm of the Ki (pKi) was 5.49.

`c1ccc(CNCC[C@@H]2CCOC(c3ccccc3)(c3ccccc3)O2)cc1`: the pKi in assay [2] was 5.56; in assay [3] it was 6.49; in assay [1], less than 5.00.

Take `c1ccc(CNCC[C@@H]2CCO[C@H](c3ccccc3)O2)cc1` (racemic): the values for the pKi in assay [2], in [3] and in assay [1] were 7.04, 7.72 and less than 5.00, respectively. Moreover, the Ratio Ki in assay [5] worked out at 5. Moreover, the result in the assay on Mus musculus [6] was Active. The Activity in the assay on Mus musculus [7] stood at 100%; in the assay with Mus musculus [8], 100%; in the assay on Mus musculus [9] it was 70%; in the assay with Mus musculus [10], 10%.

`NCC[C@@H]1CCOC(c2ccccc2)(c2ccccc2)O1`: the pKi was less than 5.00 in assay [2], less than 5.00 in assay [3] and 5.63 in [1].

Turning to `CN(C)CCC[C@@H]1CCO[C@H](c2ccccc2)O1` (relative stereo), the pKi in [2] was less than 5.00; in assay [3], 5.91; in assay [1] it was less than 5.00.

Consider `CN(C)CC[C@@H]1CCO[C@H](c2ccccc2)O1` (racemic), for which the negative logarithm of the Ki (pKi) in assay [2] was 5.74; in [3] it was 5.78; in assay [1] it was less than 5.00.

Take `NCC[C@@H]1CCOC2(O1)C1CC3CC(C1)CC2C3` (some centres undefined): the negative logarithm of the Ki (pKi) in assay [2] was less than 5.00; in assay [3], 5.90; in assay [1], less than 5.00.

Values taken from ChEMBL document CHEMBL1781950, “Synthesis of 4-(aminoalkyl) substituted 1,3-dioxanes as potent NMDA and σ receptor antagonists” (Eur J Med Chem, 2011).
